Test results taken from publication PMC3401603 (Nature Chemical Biology, 2012).

Columns and labels:
[1] = target: wild-type menin (Homo sapiens, UniProt O00255); experiment: Thermal shift assay, wild-type menin; type: binding
[2] = target: M278K menin mutant (Homo sapiens, UniProt O00255, M278K); experiment: Thermal shift assay, M278K menin mutant; type: binding
[3] = target: Y323K menin mutant (Homo sapiens, UniProt O00255, Y323K); experiment: Thermal shift assay, Y323K menin mutant; type: binding
[4] = target: menin-MLL-AF9 complex (Homo sapiens, UniProt O00255); experiment: Co-immunoprecipitation in HEK293 cells transfected with Flag-MLL-AF9; type: cell-based
Outline: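 Menin co-precipitating with Flag-MLL-AF9 was detected by Western blot. Untransfected cells controlled for endogenous menin and for absence of MLL-AF9. Menin and MLL-AF9 expression levels were also checked by Western blot.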

[5] = test system: MLL-AF9 transduced BMC; experiment: MTT cell viability assay, MLL-AF9 transduced BMC; type: cell-based, mouse
Outline: (§1)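 Retrovirally transduced mouse bone marrow cells were grown in IMDM with 15% FBS, 1% penicillin/streptomycin and IL-3. Growth inhibition by the test compound was measured by MTT viability assay. Quadruplicates, mean ± s.d.; three experiments.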

[6] = test system: MLL-ENL transduced BMC; experiment: MTT cell viability assay, MLL-ENL transduced BMC; type: cell-based, mouse
Outline: as §1

[7] = test system: E2A-HLF transduced BMC; experiment: MTT cell viability assay, E2A-HLF transduced BMC; type: cell-based, mouse
Outline: as §1

[8] = test system: MLL-AF9 transformed BMC; experiment: Methylcellulose colony formation assay, MLL-AF9 transformed BMC; type: cell-based, mouse; details: 7 days
Outline: (§2)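 Transduced BMC were plated at 5×10³ cells/ml in methylcellulose medium containing 20% IMDM, 1% penicillin/streptomycin, IL-3 and either the test compound or 0.25% DMSO. Colonies were stained with iodonitrotetrazolium chloride (1 mg/ml final, 37 °C, 30 min) and counted. For a second round, unstained colonies were counted, washed out in PBS, and 5×10³ cells were replated in the same medium with compound, then stained and counted.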

[9] = test system: E2A-HLF transformed BMC; experiment: Methylcellulose colony formation assay, E2A-HLF transformed BMC; type: cell-based, mouse
Outline: as §2

[10] = test system: MLL-AF9 transformed BMC; experiment: Differentiation by morphology; type: cell-based, mouse; details: 7 to 10 days, 25 μM
[11] = test system: MLL-ENL transformed BMC; experiment: Differentiation by morphology, MLL-ENL transformed BMC; type: cell-based, mouse
[12] = test system: E2A-HLF transformed BMC; experiment: Differentiation by morphology, E2A-HLF transformed BMC; type: cell-based, mouse
[13] = test system: CD11b expression in MLL-AF9 transformed BMC; experiment: CD11b expression by flow cytometry, MLL-AF9 transformed BMC; type: cell-based, mouse; details: 7 days of treatment
Outline: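 BMC were cultured in IMDM with 15% FBS, penicillin/streptomycin and IL-3, and plated at 5×10⁵ cells/ml with the test compound or 0.25% DMSO. Every 48h the medium was changed, viable density restored and compound resupplied. 1.5×10⁵ cells were washed in PBS/1% FBS/0.1% NaN₃, stained with Pacific Blue anti-mouse CD11b (4 °C, 30 min), then Annexin V-FITC/PI, and run on flow cytometry. Triplicates, mean ± s.d.; one-way ANOVA against DMSO; three experiments.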

[14] = test system: Hoxa9; experiment: Quantitative RT-PCR of Hoxa9 in MLL-AF9 transduced BMC; type: cell-based, mouse; details: 6 days
[15] = test system: Meis1; experiment: Quantitative RT-PCR of Meis1 in MLL-AF9 transduced BMC; type: cell-based, mouse; details: 6 days
[16] = test system: menin and MLL-AF9 at the Hoxa9 locus; experiment: ChIP at the Hoxa9 locus in MLL-AF9 transduced BMC; type: cell-based, mouse; details: 12.5 μM
Outline: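 ChIP used BMC exposed to the test compound at 12.5 μM or to DMSO. Antibodies were against menin and AF9, with IgG as control. Enrichment was read at two sites in the Hoxa9 promoter region. Duplicate samples, mean ± s.d.; two experiments.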

[17] = test system: MV4;11 (harboring MLL-AF4); experiment: MTT cell viability assay, MV4; type: cell-based, human; details: MV4;11, MTT, 72h
Outline: (§3)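 Growth inhibition was read by MTT viability assay, with 72h treatment stated for KOPN-8 and MV4;11. Media: KOPN-8 and ML-2, RPMI-1640 with 10% FBS. MV4;11, RPMI-1640 with 10% FBS, 1% penicillin/streptomycin and NEAA. MonoMac-6, RPMI-1640 with 15% FBS, human insulin, penicillin/streptomycin and NEAA. For KOPN-8 and MV4;11: four samples, mean ± s.d., three experiments.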

[18] = test system: KOPN-8 (MLL-ENL); experiment: MTT cell viability assay, KOPN-8; type: cell-based, human; details: KOPN-8, MTT, 72h
Outline: as §3

[19] = test system: ML-2 (MLL-AF6); experiment: MTT cell viability assay, ML-2; type: cell-based, human; details: ML-2, MTT
Outline: as §3

[20] = test system: MonoMac6 (MLL-AF9); experiment: MTT cell viability assay, MonoMac6; type: cell-based, human
Outline: as §3

[21] = test system: Kasumi-1, ME-1, HAL-01 and REH; experiment: Growth of human acute leukemia cell lines lacking MLL fusions; type: cell-based; details: low HOXA9: Kasumi-1, ME-1, HAL-01, REH
[22] = test system: MV4;11; experiment: Annexin V/PI apoptosis assay, MV4; type: cell-based, human; details: MV4;11, 48h
Outline: (§4)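 Cells were seeded at 5×10⁵ cells/ml and exposed to the test compound or vehicle (0.25% DMSO final) for 48h at 37 °C in 5% CO₂. 1.5×10⁵ cells were then stained with Annexin V-FITC and propidium iodide in Annexin V binding buffer for 10 min at room temperature in the dark, and analysed by flow cytometry. Three experiments in triplicate; mean and SD.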

[23] = test system: MonoMac6; experiment: Annexin V/PI apoptosis assay, MonoMac6; type: cell-based, human; details: MonoMac6, 48h
Outline: as §4

[24] = test system: MV4;11 leukemia cells; experiment: Cell cycle analysis by FACS after PI staining, MV4; type: cell-based, human; details: MV4;11, PI staining
[25] = test system: CD11b expression in THP-1 cells; experiment: CD11b expression by flow cytometry, THP-1; type: cell-based, human; details: THP-1, 6 days of treatment
[26] = test system: HOXA9; experiment: qRT-PCR of HOXA9 in THP-1 cells; type: cell-based, human; details: THP-1, 6 days
Outline: (§5)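 THP-1 cells in RPMI-1640 with 10% FBS, 1% penicillin/streptomycin and NEAA were treated with the test compound for 6 days. Total RNA (100–1000 ng) was reverse transcribed, and TaqMan qPCR measured human HOXA9 or MEIS1, normalised to 18S rRNA by the comparative Ct method. Duplicates, mean ± s.d.; three experiments.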

[27] = test system: MEIS1; experiment: qRT-PCR of MEIS1 in THP-1 cells; type: cell-based, human; details: THP-1, 6 days
Outline: as §5

M278K menin mutant, sequence (O00255 whole entry M278K): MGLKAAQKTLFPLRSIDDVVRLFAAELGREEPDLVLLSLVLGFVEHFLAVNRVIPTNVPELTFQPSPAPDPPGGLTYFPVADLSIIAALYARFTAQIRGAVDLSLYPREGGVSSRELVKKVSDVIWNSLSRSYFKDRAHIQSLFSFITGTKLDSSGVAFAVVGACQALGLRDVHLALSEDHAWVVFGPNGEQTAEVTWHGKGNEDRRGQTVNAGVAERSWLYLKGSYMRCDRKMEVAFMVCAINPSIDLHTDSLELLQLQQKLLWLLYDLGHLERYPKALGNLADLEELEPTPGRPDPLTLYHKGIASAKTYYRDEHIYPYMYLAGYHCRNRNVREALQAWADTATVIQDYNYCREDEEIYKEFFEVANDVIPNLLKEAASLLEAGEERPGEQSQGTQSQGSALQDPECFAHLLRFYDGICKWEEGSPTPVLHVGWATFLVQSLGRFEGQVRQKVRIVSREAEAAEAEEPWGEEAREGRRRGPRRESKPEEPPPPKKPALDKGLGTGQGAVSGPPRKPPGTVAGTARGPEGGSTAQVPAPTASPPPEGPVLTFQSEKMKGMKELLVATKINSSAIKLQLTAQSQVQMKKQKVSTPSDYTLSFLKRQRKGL
Y323K menin mutant, sequence (O00255 whole entry Y323K): as the sequence (O00255 whole entry M278K) above, with K278M, Y323K counted along it
wild-type menin, sequence (O00255 whole entry): as the sequence (O00255 whole entry M278K) above, with K278M counted along it
menin-MLL-AF9 complex, sequence (O00255 whole entry, one chain of several): as the sequence (O00255 whole entry M278K) above, with K278M counted along it

For `CCCc1cc2c(N3CCN(C4=NCC(C)(C)S4)CC3)ncnc2s1` [MI-2], the “binding to wild-type menin” value [1] was “clearly observed binding”, the “binding to M278K menin mutant” value [2] was “no binding” and the “binding to Y323K menin mutant” value [3] was “no binding”. The “disruption of the menin-MLL-AF9 complex (co-IP)” value [4] was “very efficiently disrupted”, the GI50 [5] was about 5 µM and the GI50 [6] was about 5 µM. For the same compound, the GI50 [7] was over 50 µM, the “effect on colony formation” value [8] was “substantially reduced colony formation” and the “effect on the number, size and morphology of colonies” value [9] was “only a limited effect”. For the same compound, the “differentiation (cell morphology)” value [10] was “substantial changes in morphology, indicative of monocytic differentiation”, the “differentiation (cell morphology)” value [11] was “observed differentiation” and the “differentiation (cell morphology)” value [12] was “did not differentiate”. For the same compound, the “expression of CD11b” value [13] was “substantially increased”, the “decrease of Hoxa9 expression level” value ([14]; 12.5 μM) was over 80% and the “decrease of Hoxa9 expression level” value ([14]; 25 μM) was over 80%. For the same compound, the “decrease of Meis1 expression level” value ([15]; 12.5 μM) was over 80%, the “decrease of Meis1 expression level” value ([15]; 25 μM) was over 80% and the “binding of menin and MLL-AF9 to the Hoxa9 locus (ChIP)” value [16] was “decreased binding of menin and MLL-AF9”. For the same compound, the GI50 [17] was 9.5 µM, the GI50 [18] was 7.2 µM and the GI50 [19] was 8.7 µM. The GI50 [20] was 18 µM, the effect on proliferation [21] was “very limited effect” and the “Annexin V (+) and Annexin V/PI (+)/(+) cells (apoptosis)” value [22] was “substantial, and dose-dependent increase”. For the same compound, the “Annexin V (+) and Annexin V/PI (+)/(+) cells (apoptosis)” value [23] was “substantial, and dose-dependent increase”, the “effect on cell cycle progression” value [24] was “consistent increase in the number of cells in G0/G1 phase” and the CD11b positive cells [25] was “substantial increase in CD11b positive cells”. The “expression of HOXA9” value [26] was “substantially reduced expression” and the “expression of MEIS1” value [27] was “substantially reduced expression”.
